Results as given in ChEMBL document CHEMBL4330162, “Structure of Hierridin C, Synthesis of Hierridins B and C, and Evidence for Prevalent Alkylresorcinol Biosynthesis in Picocyanobacteria” (J Nat Prod, 2019).
Calls of active or inactive are those of the source. No cut-off for these calls is given here.

Tests used:
HepG2 = assay: Cytotoxicity against human HepG2 cells up to 72 uM after 24 to 48 hrs by MTT assay; type: functional, cell-based
Method in brief: (§1)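 Cells seeded at 10^4 cells cm−2 and left 24 h to adhere. Exposed 24 or 48 h to fresh medium containing compound from DMSO (1 μL per 100 μL) at final 3 and 30 μg mL−1. MTT added at 0.5 mg mL−1, formazan dissolved in DMSO, absorbance read at 550 nm. Triplicate.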

T47D = assay: Cytotoxicity against human T47D cells up to 72 uM after 24 to 48 hrs by MTT assay; type: functional, cell-based; method in brief: as §1
SH-SY5Y = assay: Cytotoxicity against human SH-SY5Y cells up to 72 uM after 24 to 48 hrs by MTT assay; type: functional, cell-based; method in brief: as §1
MG-63 = assay: Cytotoxicity against human MG63 cells up to 72 uM after 24 to 48 hrs by MTT assay; type: functional, cell-based; method in brief: as §1
HT-29 = assay: Cytotoxicity against human HT-29 cells up to 72 uM after 24 to 48 hrs by MTT assay; type: functional, cell-based; method in brief: as §1
Plasmodium falciparum [1] = assay: Antimalarial activity against Plasmodium falciparum Dd2 infected in human erythrocytes after 48 hrs by SYBR Green-1 dye based assay; type: functional, organism-based; conditions: Dd2, 48 h
Method in brief: (§2)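 Asexual parasites kept on human erythrocytes in RPMI 1640 with 25 mM HEPES, […] hypoxanthine and 10% AlbuMAX II, pH 7.2. Cultures held at 37 °C under 5% O2 and 3−5% CO2 in N2, and sorbitol-synchronized. SYBR Green I fluorescence read at ex 485/em 535 nm. Percent survival vs untreated; IC50 by nonlinear regression.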

Plasmodium falciparum [2] = assay: Antimalarial activity against Plasmodium falciparum 3D7 infected in human erythrocytes after 48 hrs by SYBR Green-1 dye based assay; type: functional, organism-based; conditions: 3D7, 48 h; method in brief: as §2
Caco-2 = assay: Cytotoxicity against human Caco2 cells up to 72 uM after 24 to 48 hrs by MTT assay; type: functional, cell-based; method in brief: as §1
RKO = assay: Cytotoxicity against human RKO cells up to 72 uM after 24 to 48 hrs by MTT assay; type: functional, cell-based; method in brief: as §1

IC50 (Plasmodium falciparum [1]) [nM] | IC50 (Plasmodium falciparum [2]) [nM] | SMILES | Activity (HepG2) | Activity (T47D) | Activity (SH-SY5Y) | Activity (MG-63) | Activity (HT-29) | Activity (Caco-2) | Activity (RKO)
2300 | 1500 | CCCCCCCCCCCCCCCc1c(O)c(OC)cc(OC)c1Cl | inactive | inactive | inactive | inactive | inactive | inactive | inactive
2300 | 2100 | CCCCCCCCCCCCCCCc1cc(OC)cc(OC)c1O | – | – | – | – | – | – | –
